What was measured:
[1] = (§1) Activity of HIV1 reverse transcriptase 41L/67N/70R/210W/215Y mutant in presence of 3.2 mM ATP by prA/odT assay; design: species or system Human immunodeficiency virus 1
In short: (§2)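 Buffer: 50 mM HEPES pH 7.3, 10 mM MgCl2, 0.5% Triton X-100, 0.1 mg/ml BSA. Incubation 180 min at 33°C. Product detected with AP-conjugated anti-BrdU at 405 nm. […] Ki from four inhibitor levels. At least two experiments in duplicate.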

[2] = (§3) Activity of HIV1 reverse transcriptase wild type HXB2(b) in presence of 3.2 mM ATP by prA/odT assay; design: species or system Human immunodeficiency virus 1
In short: (§4)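 Buffer is HEPES 50 mM pH 7.3 with MgCl2 10 mM, Triton X-100 0.5% and BSA 0.1 mg/ml. RT 4–12 pM/well, 33°C for 180 min, no NaOH step. Km obtained as the mean of at least two runs done in duplicate.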

[3] = (§5) Activity of HIV1 reverse transcriptase 41L/67N/70R/215Y/219Q mutant in presence of 3.2 mM ATP by prA/odT assay; design: species or system Human immunodeficiency virus 1; in short: as §2
[4] = Inhibition of HIV1 reverse transcriptase wild type HXB2(b) in presence of 3.2 mM ATP by prA/odT assay; design: species or system Human immunodeficiency virus 1
[5] = Activity of HIV1 reverse transcriptase 41L/69S-SG/210W/215Y mutant in presence of 3.2 mM ATP by prA/odT assay
[6] = Inhibition of HIV1 LAI reverse transcriptase 65R mutant by heteropolymeric DNA polymerase assay; design: species or system Human immunodeficiency virus 1
In short: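 Purified p66/p51 HIV-1 RT, or p66 homodimer for 65R, at 30–100 pM (about 1.5–4.5 mU/well). Plate-bound 18-mer DNA primer on a 50-base 5′-A12-(GTCA)5-3′ DNA template. dATP, dGTP, dCTP and BrdUTP at 1.0 μM each, no ATP. Buffer: HEPES 50 mM pH 7.3, 10 mM MgCl2. Incubation 180 min at 33°C, NaOH dehybridization, anti-BrdU-AP tracer, A405. IC50 from seven inhibitor concentrations, at least two experiments in duplicate.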

[7] = system: Human immunodeficiency virus 1; assay: Activity of HIV1 reverse transcriptase wild type HXB2(a) in presence of 3.2 mM ATP by prA/odT assay; in short: as §4
[8] = system: Human immunodeficiency virus 1; assay: as §1; in short: as §2
[9] = system: Human immunodeficiency virus 1; assay: as §3; in short: as §4
[10] = system: Human immunodeficiency virus 1; assay: as §5; in short: as §2
[11] = system: Human immunodeficiency virus 1; assay: Activity of HIV1 reverse transcriptase 41L/69S-SG/210W/215Y mutant in presence of 3.2 mM ATP by prA/odT assay
[12] = biological target: HIV1 RT 41L/69S-SG/210W/215Y mutant (HIV-1); assay: Inhibition of HIV1 reverse transcriptase 41L/69S-SG/210W/215Y mutant in presence of 3.2 mM ATP by prA/odT assay

| Compound | Km [1] [µM] | Km [2] [µM] | Km [3] [µM] | Ki [4] [nM] | Km [5] [µM] | IC50 [6] [nM] | Km [7] [µM] | Km [8] [µM] | Km [9] [µM] | Km [10] [µM] | Km [11] [µM] | Ki [12] [nM] |
| --- | --- | --- | --- | --- | --- | --- | --- | --- | --- | --- | --- | --- |
| Cc1cn([C@H]2C[C@H](N=[N+]=[N-])[C@@H](COP(=O)(O)OP(=O)(O)OP(=O)(O)O)O2)c(=O)[nH]c1=O [ZIDOVUDINE TRIPHOSPHATE] | 0.43 | 0.29 | 0.49 | 4 | 0.53 |  |  |  |  |  |  |  |
| C[C@H](Cn1cnc2c(N)ncnc21)OCP(=O)(O)OP(=O)(O)OP(=O)(O)O |  |  |  |  |  | 12000 |  |  |  |  |  |  |
| Cc1cn([C@H]2CO[C@@H](COP(=O)(O)OP(=O)(O)OP(=O)(O)O)O2)c(=O)[nH]c1=O |  |  |  | 1.8 |  | 460 | 0.32 | 0.51 | 0.24 | 0.42 | 0.5 | 59 |
